We go through 167 variants from the RNAGym collection of RNA variant scans (doi:10.1126/science.aae0568).

This sample holds only a part of the variants without activity. A value given as a limit tells only on which side of the number the result lay.

The labels stand for the following.
B1: tRNA (parent)
chain: GUUCCGUUGGCGUAAUGGUAACGCGUCUCCCUCCUAAGGAGAAGACUGCGGGUUCGAGUCCCGUACGGAACG

In this series the parent is B1. The series can be described thus: yeast fitness relative to wild type (ratio to wild type); higher = fitter; tRNA-Arg(CCU), competitive growth, 37 C, YPD. The method, boiled down:
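Genotype frequency changes were the basis for Darwinian fitness relative to wild type. The frequencies came from 100-nucleotide paired-end sequencing of gene amplicons from the start population and each end population of pooled yeast strains with tRNA-Arg(CCU) gene variants at the native locus. Competition ran in YPD at 37°C for 24 hours in six replicates, genotypes needed ≥ 100 starting reads, and estimates < 0.5 were set to 0.5.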
For C30U G38C C61U, the yeast fitness was found to be 0.542.
For C30U C46A C61A G68A, the yeast fitness was not above 0.5.
Turning to C30U C33A G56C A70C, the yeast fitness is not above 0.5.
For the variant C30U A43G, the yeast fitness turned out to be 0.647.
The value for C30U C55G A69C was not above 0.5; that for C30U C46A was 0.982.
For C30U C46U, the yeast fitness was found to be 0.966.
The value for C30U C46G was 0.874.
As to C30U G52A G68C, the yeast fitness is not above 0.5.
Consider C30U G68A A69C, for which the yeast fitness is 0.544.
Take C30U U54C A57C: the yeast fitness was not above 0.5.
With C30U C33A A36U A43U U54C G56A, the yeast fitness was determined as 0.54.
In the case of C31A it was 0.848.
In the case of C30U U54A C66U A70C it was not above 0.5.
The value for C30U U54A G68U was not above 0.5; that for C30U G63C was 0.757.
C30U G63A: the yeast fitness was determined as 0.729.
For C30U U35C G51U C61U, the yeast fitness was not above 0.5.
As to C30U C61G A70C, the yeast fitness was not above 0.5.
The value for C30U A42G G52C was not above 0.5.
For C30U U47C A65G, the yeast fitness was not above 0.5.
As to C30U C60G G67A, the yeast fitness was not above 0.5.
The value for C30U U54C was 0.805.
As for C30U U47C, the yeast fitness is 0.835.
Take C30U A43U C55A: the yeast fitness is not above 0.5.
For the variant C30U C33A G41C A42U, the yeast fitness was not above 0.5.
In the case of C30U C49A G52A C61G A70U it was not above 0.5; in that of C31A A40C, 0.775; in that of C30U C33A G63C U64C, not above 0.5.
Consider C30U G51A, for which the yeast fitness came to 0.7.
In the case of C30U G51C, the yeast fitness worked out at 0.535.
The value for C31A A37U G63A G67C was not above 0.5.
For C30U G48C, the yeast fitness worked out at 0.872.
Turning to C30U U54C A57C A70C, the yeast fitness is not above 0.5.
Consider C30U A45G G58A, for which the yeast fitness amounted to 0.663.
Turning to C30U C34U, the yeast fitness was 0.715.
The value for C30U C34A was 0.806; that for C30U G39A was 0.897; that for C30U C46A G63A was 0.825.
Turning to C30U G38C, the yeast fitness amounted to 0.66.
With C30U G38A, the yeast fitness came out at 1.
In the case of C30U G38U, the yeast fitness worked out at 0.824.
With C30U G67C, the yeast fitness was found to be 0.864.
For the variant C30U G67A, the yeast fitness amounted to 0.921.
In the case of C31A A36C G44A A57U C66A, the yeast fitness is not above 0.5.
Consider C30U A43C G52A C66U, for which the yeast fitness was not above 0.5.
As for C30U G68A A70U, the yeast fitness was found to be 0.577.
As for C31A A36G A57U, the yeast fitness is 0.539.
C30U A42U: the yeast fitness worked out at 0.879.
The value for C30U U32G A37G was not above 0.5; that for C30U C33G C46G was not above 0.5; that for C30U G52A U54C was not above 0.5.
Regarding C30U G44C G51A C61U, the yeast fitness is not above 0.5.
In the case of C30U C31G C66U, the yeast fitness is 0.512.
Turning to C30U A57G A65U, the yeast fitness was determined as 0.667.
Regarding C30U G38C A40G, the yeast fitness was 0.569.
Consider C30U G38A G52A, for which the yeast fitness amounted to 0.621.
Turning to C30U U35A A42G C61U G63A, the yeast fitness worked out at 0.519.
On to C30U C61U G63C, for which the yeast fitness was not above 0.5.
As for C30U C31U A45C C49U U53G, the yeast fitness was not above 0.5.
Turning to C30U C31G U53C, the yeast fitness is not above 0.5.
On to C31A A36U, for which the yeast fitness was 0.705.
As to C30U C49U, the yeast fitness is 0.862.
On to C30U C49U A70C, for which the yeast fitness is 0.543.
As to C30U C34U G51C C55U, the yeast fitness was not above 0.5.
In the case of C30U U32A A36U A37U C62U G63A it was not above 0.5; in that of C30U A42G C60G C62G A65G, not above 0.5; in that of C30U C31G U35A, 0.62.
Consider C30U C33U A57G C60A, for which the yeast fitness is not above 0.5.
In the case of C30U C62U G68C, the yeast fitness was found to be 0.598.
As to C30U U47A G67C, the yeast fitness was found to be 0.567.
With C30U C31U G41C, the yeast fitness was 0.526.
In the case of C30U C31A G41A, the yeast fitness was not above 0.5.
With C30U A43C U54A, the yeast fitness is 0.611.
Consider C30U G41C A70U, for which the yeast fitness is 0.567.
Turning to C30U C31U, the yeast fitness came to 1.02.
As for C30U G38C C55A G67A, the yeast fitness is not above 0.5.
Take C30U A42G C55U: the yeast fitness worked out at 0.545.
C30U C55U C66U: the yeast fitness came to 0.531.
For C30U A45C, the yeast fitness was found to be 0.72.
Turning to C30U A45G, the yeast fitness was determined as 0.781.
For C30U U32A A36U A37U C61A, the yeast fitness is not above 0.5.
The value for C30U U35A A37G G38C U47A was not above 0.5; that for C30U C46A G50A was 0.632.
As to C30U C46A G68C, the yeast fitness amounted to 0.704.
With C30U U32C, the yeast fitness was 0.924.
For C30U G68U, the yeast fitness worked out at 0.923.
Consider C30U G68A, for which the yeast fitness was determined as 0.744.
In the case of C30U C34G U59C, the yeast fitness is not above 0.5.
On to C30U C55G G58C, for which the yeast fitness is 0.526.
For the variant C30U C31G A36C U54A, the yeast fitness came out at 0.674.
As for C30U U32G A36G A37U U47A, the yeast fitness stood at 0.559.
Turning to C30U C31G A43C G51A, the yeast fitness is 0.565.
C30U C66A: the yeast fitness was 0.765.
On to C30U C66G, for which the yeast fitness amounted to 0.617.
Turning to C30U U47A U59A C60U C62G C66U, the yeast fitness was not above 0.5.
On to C30U U47A G67C G68A, for which the yeast fitness was not above 0.5.
As to C30U C33U A43G, the yeast fitness stood at 0.569.
In the case of C30U A43U C61G A69C, the yeast fitness was not above 0.5.
The value for C30U G39C U53A was not above 0.5; that for C30U C33A G50C C55G was not above 0.5.
Consider C30U U35C A45U A57C, for which the yeast fitness was 0.534.
The value for C30U U47A A57G G67C was not above 0.5; that for C30U U54A A70U was 0.572.
As for C30U U54A A70G, the yeast fitness is 0.518.
For C30U G50C A70G, the yeast fitness is not above 0.5.
The value for C30U U35C A43C G67U was not above 0.5; that for C30U C31A U54G was 0.549.
For C30U C49G U54A, the yeast fitness is not above 0.5.
The value for C30U U32C U54A was not above 0.5; that for C30U C61A was 0.648; that for C30U C31A A40U C49A was 0.682.
Consider C31A A40C C46U C55U G63A, for which the yeast fitness was not above 0.5.
The value for C30U G38A C60G was 0.537; that for C31A A40C U47A U64A was not above 0.5; that for C30U C33A A43G was not above 0.5.
For C30U C34U G44C, the yeast fitness was not above 0.5.
With C30U C31U C34A A70C, the yeast fitness was not above 0.5.
On to C30U G51C G67A, for which the yeast fitness is not above 0.5.
For C30U C46U C60A, the yeast fitness was not above 0.5.
As for C30U C31U C60G, the yeast fitness is not above 0.5.
As for C30U G41C A69U, the yeast fitness was not above 0.5.
Turning to C30U U32A U54A, the yeast fitness came to 0.536.
Regarding C30U C34G C46U C55U G67C, the yeast fitness is not above 0.5.
For the variant C30U G38A A69U, the yeast fitness is 0.781.
In the case of C30U G58A C61G it was not above 0.5; in that of C30U A43C G58A, 0.99.
Take C30U U32G U64A G68C: the yeast fitness was not above 0.5.
Regarding C30U G41C, the yeast fitness was 0.651.
For C30U G41A, the yeast fitness came to 0.842.
In the case of C30U G44C A65U it was not above 0.5.
C30U A57C: the yeast fitness came to 0.586.
With C31A A40C C62U, the yeast fitness is 0.532.
C30U A42G C62A: the yeast fitness is not above 0.5.
Regarding C30U A57G C60G, the yeast fitness is not above 0.5.
The value for C30U C33G A69C was 0.546.
On to C30U U59C, for which the yeast fitness is 0.824.
Take C30U U59A: the yeast fitness amounted to 0.828.
Take C30U C34U A37U U59C C66U: the yeast fitness came out at 0.565.
Regarding C30U G44A A65U, the yeast fitness was not above 0.5.
With C30U G56A G67C, the yeast fitness came to 0.603.
The value for C30U A43U C62U was 0.845.
In the case of C31A A37C C46U, the yeast fitness was not above 0.5.
Turning to C30U C55G, the yeast fitness is 0.553.
In the case of C30U C55U it was 0.687; in that of C30U C31U A36C, not above 0.5; in that of C30U G44A C60G, not above 0.5.
For C30U G38C G58A C61A, the yeast fitness is not above 0.5.
Turning to C30U U35A, the yeast fitness was 0.63.
In the case of C30U G50A G68A, the yeast fitness was not above 0.5.
C30U C46A U54A A57G: the yeast fitness is 0.52.
In the case of C30U U64C it was 0.902.
Turning to C30U A65G, the yeast fitness is 0.932.
For the variant C30U A65U, the yeast fitness was 0.876.
In the case of C30U C62U it was 0.868.
Consider C31A A37C G67A, for which the yeast fitness is not above 0.5.
The value for C30U C34G C46U was not above 0.5; that for C30U G50C C66U was 0.526; that for C31A A37G C49U C55U A57G was not above 0.5.
C30U G39A C61G C62G: the yeast fitness is not above 0.5.
For the variant C30U A69U A70C, the yeast fitness was determined as 0.737.
In the case of C30U G38A C61U it was 0.692; in that of C30U G39C U64C, 0.528; in that of C30U C46A C62U, 0.852.
C30U G51C G58A: the yeast fitness was not above 0.5.
Turning to C30U U35C A42C G48C, the yeast fitness was not above 0.5.
In the case of C30U C34G A57G, the yeast fitness stood at 0.569.
